The source of these data is BindingDB's records for doi:10.1021/np5000704 (University of North Carolina At Greensboro, 2014).

The assay concerns the target T1, Accessory gene regulator protein A (Staphylococcus aureus, UniProt P0A0I7).
T1 sequence (P0A0I7 whole entry): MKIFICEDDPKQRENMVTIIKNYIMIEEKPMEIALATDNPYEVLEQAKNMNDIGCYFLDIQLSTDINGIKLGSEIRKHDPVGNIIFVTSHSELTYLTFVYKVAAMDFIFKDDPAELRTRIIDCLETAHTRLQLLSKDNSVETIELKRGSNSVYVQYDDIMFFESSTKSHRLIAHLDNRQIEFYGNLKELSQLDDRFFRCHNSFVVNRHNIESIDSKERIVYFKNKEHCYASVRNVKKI
Put plainly: Inhibition of AGR quorum sensing system in methicillin-resistant Staphylococcus aureus AH2759 incubated for 15 hrs by P3-LUX reporter gene assay. The method in brief:
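S. aureus AH2759 (USA300 LAC, plasmid agr P3-luxABCDE) grown overnight in TSB with chloramphenicol 10 μg/mL, then diluted to a final 1:500. Compounds were added at 0.1–1000 μM final with 1% DMSO. Incubated at 37 °C with 250 rpm shaking. OD600 and luminescence were read hourly from 15 h. IC50 came from a weighted four-parameter logistic fit of OD-normalized luminescence; growth-delayed wells were excluded. AIP-2 (2–500 nM) was the control.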

Positions of bridges follow the written chain, without caps; N, C: chain ends. Residues, ends and D or L forms follow the SMILES beside them.

`O=C1c2cc(O)cc(O)c2C(=O)c2c(O)cc(CO)cc21`: the IC50 (commonly the concentration that inhibits the measured activity by half) is 8.1 µM.

`C[C@H](O)Cc1cc(O)c2c(c1)C(=O)c1cc(O)cc(O)c1C2=O`: half-maximal inhibition (IC50) required 8.9 µM.

The compound `CC(=O)Cc1cc(O)c2c(c1)C(=O)c1cc(O)cc(O)c1C2=O` came in with a half-maximal inhibitory concentration (IC50) of 19.8 µM.

As to `C[C@@H](O)[C@@H](O)c1cc(O)c2c(c1)C(=O)c1cc(O)cc(O)c1C2=O`, the IC50 amounted to 26.5 µM.

In turn, `CC(=O)C(O)c1cc(O)c2c(c1)C(=O)c1cc(O)cc(O)c1C2=O` (stereo not given) returned an IC50 of 30.1 µM.

With `O=C(O)c1cc(O)c2c(c1)C(=O)c1cc(O)c(O)c(O)c1C2=O`, the IC50 is 120 µM.

`CC(C)C[C@@H]1NC(=O)[C@H](CO)NC(=O)[C@H](CO)NC(=O)[C@@H](NC(=O)[C@H](C)NC(=O)[C@H](CC(N)=O)NC(=O)[C@@H](NC(=O)CN)C(C)C)CSC(=O)[C@H](Cc2ccccc2)NC1=O` (H-GVNACSSLF; thioester 5-C): the concentration for half-maximal inhibition (IC50) came out at 0.012 µM.

With `Cc1cc(O)c2c(c1)C(=O)c1cc(O)cc(O)c1C2=O` [1,3,8-trihydroxy-6-methylanthra-9,10-quinone], the IC50 turned out to be 17.1 µM.

For the compound `O=C(O)c1cc(O)c2c(c1)C(=O)c1cc(O)c(Cl)c(O)c1C2=O` [6-chloro-4,5,7-trihydroxy-9,10-dioxo-9,10-dihydroanthracene-2-carboxylic acid], it took 37.8 µM to reach half-maximal inhibition (IC50).

In the case of `O=C(O)c1cc(O)c2c(c1)C(=O)c1cc(O)cc(O)c1C2=O` [MLS000876948], the IC50 was 30.6 µM. The IC50 values of the last two compounds are within 1.5-fold of each other.
